UPR CHOP act: apoptotic UPR (CHOP) activation; hit rate 0.34% among 330,000; activation, % at 10 µM; AID 449763; CHO-CHOP luciferase reporter, luminescence; percent of tunicamycin response over DMSO baseline;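 active means at 10 µM dose, activation of 40% or more, normalized to positive control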;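 further: 100% = tunicamycin at 10 µg/mL and 0% = DMSO alone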
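Dosing – one dose, 10 µM in 0.5% DMSO · System – CHO-CHOP cells, stable luciferase reporter of PERK-eIF2a-CHOP signalling · Input – 500 cells/well · Control set – tunicamycin 10 µg/mL final as positive, DMSO-only wells as negative · Timing – 6 h compound treatment, 37 °C · Measure – % activation vs tunicamycin · Technique – luminescence read with Steady-Glo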
B2AR ag: human beta-2 adrenergic receptor agonism by FAP | Am2.2-beta2AR cells, FAP receptor internalization, flow cytometry | response, % (test concentration not listed) | hit rate 0.43% among 340,000;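 active means response above a set limit, near 3 SD of response in nonfluorescent compounds, cut at about 42% in these data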
CHOP inhibitor: inhibitors of CHOP induction in ER stress response. CHO-K1 CHOP-promoter luciferase, tunicamycin-induced, 15-18 h. inhibition, % at 10 µM. hit rate 3.8% among 220,000;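 active means compounds that reduced the stress-induced luciferase reporter signal by more than about 70% of percent inhibition, limit read from the data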;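 further: 0% = tunicamycin plus vehicle and 100% = wells without tunicamycin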
UPR XBP1 act: activators of adaptive arm of unfolded protein response (XBP1) | hit rate 0.33% among 330,000 | activation, % at 20 µM | CHO-XBP1 luciferase reporter, IRE1-XBP1 UPR activation, luminescence; percent of tunicamycin response, DMSO as zero;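 active means versus positive control, 20 µM dose yields 30% or more activation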;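 further: 100% = tunicamycin at 10 µg/mL and 0% = DMSO only wells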
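Assay system: CHO-XBP1 luciferase reporter cells; Schedule: 6 h treatment, 37 °C; Detection: glow luminescence from Steady-Glo reagent; Benchmarks: high control tunicamycin 10 µg/mL final, low control DMSO vehicle only.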
VLA-4 inh: inhibition in a human VLA-4 binding assay; VLA-4 expressing cells, ligand binding flow cytometry; P13612; hit rate 0.2% among 330,000; inhibition, % (about 7 µM as worked out from the volumes in the protocol); in the data active means inhibition above about 50%
Target sequence (P13612 whole entry, looked up): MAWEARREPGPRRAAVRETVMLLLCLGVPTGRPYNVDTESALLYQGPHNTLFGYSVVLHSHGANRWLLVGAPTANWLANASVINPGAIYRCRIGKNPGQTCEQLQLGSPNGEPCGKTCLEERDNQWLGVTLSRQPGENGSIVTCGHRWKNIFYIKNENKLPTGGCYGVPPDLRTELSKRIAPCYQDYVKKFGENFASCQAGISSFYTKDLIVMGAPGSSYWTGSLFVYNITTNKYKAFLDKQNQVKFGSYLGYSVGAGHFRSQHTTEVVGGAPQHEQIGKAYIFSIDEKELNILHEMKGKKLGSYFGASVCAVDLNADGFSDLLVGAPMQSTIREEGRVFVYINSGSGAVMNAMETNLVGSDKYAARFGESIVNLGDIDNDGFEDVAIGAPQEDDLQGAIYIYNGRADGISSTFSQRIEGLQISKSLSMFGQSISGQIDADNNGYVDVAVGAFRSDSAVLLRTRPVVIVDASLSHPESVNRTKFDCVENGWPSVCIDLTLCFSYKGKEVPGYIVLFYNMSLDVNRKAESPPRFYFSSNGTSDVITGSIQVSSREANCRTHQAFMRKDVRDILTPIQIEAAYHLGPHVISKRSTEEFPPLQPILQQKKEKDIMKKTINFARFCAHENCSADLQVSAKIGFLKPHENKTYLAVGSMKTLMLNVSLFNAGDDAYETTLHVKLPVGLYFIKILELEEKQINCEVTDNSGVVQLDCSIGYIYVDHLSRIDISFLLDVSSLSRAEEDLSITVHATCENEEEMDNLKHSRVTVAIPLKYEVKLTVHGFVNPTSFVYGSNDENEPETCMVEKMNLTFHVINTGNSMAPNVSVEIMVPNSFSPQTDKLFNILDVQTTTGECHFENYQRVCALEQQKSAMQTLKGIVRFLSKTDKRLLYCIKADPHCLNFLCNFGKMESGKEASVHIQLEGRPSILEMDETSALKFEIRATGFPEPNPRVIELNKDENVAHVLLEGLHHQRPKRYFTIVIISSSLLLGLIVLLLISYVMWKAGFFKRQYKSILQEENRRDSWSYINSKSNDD
VLA-4 mod pick: human VLA-4 allosteric modulation in cherry picked compounds | shares compounds with VLA-4 inh | U937 cells, HUTS-21 LIBS mAb binding, flow cytometry; LDV ligand present at threefold Kd | inhibition, % at 6.7 µM | hit rate 2% among 1,300 | AID 2813; in the data active means inhibition above about 40%;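 further: 0% = ligand without compound and 100% = no ligand background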
* = called active by the depositor. This excerpt belongs to a sample that is enriched for hits.

Results for Cc1ccc2nc(SCC(=O)Nc3ccc4c(c3)CCC4)[nH]c2c1 ?
UPR CHOP act: 3.8; B2AR ag: -4.4; CHOP inhibitor: -9.7; UPR XBP1 act: -1.6; VLA-4 inh: -16.0

Results for CCOC(=O)Cn1nc(NC(=O)c2ccc3c(c2)OCO3)cc1C ?
UPR CHOP act: 5.9; B2AR ag: -1.8; UPR XBP1 act: -0.6; VLA-4 inh: 8.9

What do the screens show for `CCN(Cc1ccccc1)C(=O)c1oc2ccc(S(=O)(=O)N3CCOCC3)cc2c1C`?
UPR CHOP act: -0.5; B2AR ag: 1.2; UPR XBP1 act: -2.3; VLA-4 inh: -2.6

What do the screens show for `COc1ccc(C(=O)COC(=O)CNC(=O)c2ccc(Cl)cc2Cl)c(OC)c1`?
UPR CHOP act: 0.6; B2AR ag: -3.9; UPR XBP1 act: 1.9; VLA-4 inh: 10.1

What do the screens show for `Cc1ccc(N(CC(=O)Nc2ccc(Br)c(C)c2)S(=O)(=O)c2c(C)[nH]c(=O)[nH]c2=O)cc1`?
UPR CHOP act: 0.4; B2AR ag: 4.0; UPR XBP1 act: -5.2; VLA-4 inh: -5.0; VLA-4 mod pick: -3.9

What do the screens show for `COc1ccc(N(CC(=O)Nc2cc(Cl)ccc2OC)S(=O)(=O)c2c(C)[nH]c(=O)[nH]c2=O)cc1`?
UPR CHOP act: 1.1; B2AR ag: -0.4; UPR XBP1 act: -9.8; VLA-4 inh: 0.4; VLA-4 mod pick: -4.8

What do the screens show for `COc1ccc(C(=O)Nc2cccc(NC(=O)c3ccc(OC)c(OC)c3)n2)cc1OC`?
UPR CHOP act: 4.0; B2AR ag: 16.5; UPR XBP1 act: 2.6; VLA-4 inh: 1.4

Results for COC(CN(C(=O)CCl)C(C(=O)NC1CCCCC1)c1ccc(Cl)cc1)OC (stereo unspecified) ?
UPR CHOP act: -0.5; B2AR ag: 0.9; CHOP inhibitor: -109.3; UPR XBP1 act: 0.0; VLA-4 inh: 13.6

What do the screens show for `CC(C)(CC(=O)c1ccccc1)CC(=O)c1ccccc1`?
B2AR ag: -9.9

Results for Cc1nn(CC(=O)Nc2ccc(C(=O)N(C)C)cc2)c(=O)c2ccccc12 ?
UPR CHOP act: -2.4; B2AR ag: 7.7; CHOP inhibitor: 37.8; UPR XBP1 act: -0.7; VLA-4 inh: 51.4*; VLA-4 mod pick: -1.4

Results for CCOc1cc(/C=N\Nc2ncc(F)c(N3CCOCC3)n2)ccc1Oc1nc(Cl)ncc1F ?
UPR CHOP act: 2.0; B2AR ag: 15.5; CHOP inhibitor: 14.5; UPR XBP1 act: 5.1; VLA-4 inh: -5.9

Results for COc1cc2c(cc1NC(C)=O)CCCC2 ?
UPR CHOP act: -2.2; B2AR ag: 1.9; CHOP inhibitor: 11.5; UPR XBP1 act: 0.7; VLA-4 inh: 11.3

What do the screens show for `COc1ccc(-n2cnc3cc(C(=O)NCCN4CCOCC4)ccc32)cc1`?
UPR CHOP act: -1.0; B2AR ag: -6.1; CHOP inhibitor: 3.5; UPR XBP1 act: 3.8; VLA-4 inh: 42.9; VLA-4 mod pick: -6.9

What do the screens show for `CCc1c(C2(O)CCCCC2)[nH]c2ncccc12`?
UPR CHOP act: 4.1; B2AR ag: 0.2; UPR XBP1 act: 2.4; VLA-4 inh: 1.3

How did CCC(Cc1ccccc1)NC(=O)c1ccc2nc(N3CCOCC3)sc2c1 (stereo unspecified) do in these assays?
UPR CHOP act: 1.3; B2AR ag: -2.1; UPR XBP1 act: 0.2; VLA-4 inh: 10.5; VLA-4 mod pick: 3.3

Results for CC1C/C(=C/c2ccco2)C(=O)/C(=C/c2ccco2)C1 (stereo unspecified) ?
UPR CHOP act: 5.6; CHOP inhibitor: -9.5; UPR XBP1 act: 2.2; VLA-4 inh: -31.7

Results for CS(=O)(=O)c1ccc(Cl)c(NC(=O)COC(=O)Cc2c[nH]c3ccccc23)c1 ?
UPR CHOP act: 0.6; B2AR ag: -4.5; UPR XBP1 act: -2.4; VLA-4 inh: 6.6

How did O=C(CNC(=O)c1cccc(OC(F)F)c1)OCc1cc(=O)n2cc(Br)ccc2n1 do in these assays?
UPR CHOP act: -1.2; B2AR ag: -15.9; CHOP inhibitor: 13.7; UPR XBP1 act: -2.0; VLA-4 inh: 0.0

How did CCc1cccc(C)c1NC(=O)c1ccc2nc(N3CCOCC3)sc2c1 do in these assays?
UPR CHOP act: -0.8; B2AR ag: 4.2; UPR XBP1 act: -0.9; VLA-4 inh: 50.3*; VLA-4 mod pick: 4.4

Results for O=C(c1cc(-c2cccs2)nc2ccccc12)N1CCN(S(=O)(=O)c2ccccc2)CC1 ?
UPR CHOP act: 1.6; B2AR ag: -7.3; CHOP inhibitor: 13.0; UPR XBP1 act: 1.8; VLA-4 inh: 13.5; VLA-4 mod pick: -13.2

What do the screens show for `CCCn1c(O)c(N=NC(=O)c2ccco2)c2ccccc21`?
UPR CHOP act: 2.5; B2AR ag: -25.5; CHOP inhibitor: 6.3; UPR XBP1 act: 5.6; VLA-4 inh: 1.1

Results for OCC1OC(n2cnc3c(NC4CCCCC4)ncnc32)C(O)C1O (stereo unspecified) ?
UPR CHOP act: 2.2; B2AR ag: -1.0; CHOP inhibitor: 36.4; UPR XBP1 act: -1.6; VLA-4 inh: -31.4; VLA-4 mod pick: 5.1

Results for COCCNC(=O)c1ccc(S(=O)(=O)N2CCCc3ccccc32)cc1 ?
UPR CHOP act: 1.7; B2AR ag: 6.0; UPR XBP1 act: -1.8; VLA-4 inh: -9.6; VLA-4 mod pick: 5.7

What do the screens show for `OC[C@H]1O[C@@H](n2cnc3c(NC4CCCC4)ncnc32)[C@H](O)[C@@H]1O`?
UPR CHOP act: 2.1; B2AR ag: 3.2; CHOP inhibitor: 24.2; UPR XBP1 act: -8.0; VLA-4 inh: 5.4; VLA-4 mod pick: 2.7

How did CS(=O)(=O)N(Cc1ccco1)CC(O)Cn1c2ccccc2c2ccccc21 (stereo unspecified) do in these assays?
UPR CHOP act: -1.4; B2AR ag: 12.8; CHOP inhibitor: -5.2; UPR XBP1 act: -2.0; VLA-4 inh: -7.5

What do the screens show for `COc1cccc(-n2c(Cc3cc(=O)[nH]c(=O)[nH]3)nnc2SCC(=O)N2CCC(C)CC2)c1`?
UPR CHOP act: -0.9; B2AR ag: -4.0; CHOP inhibitor: 20.2; UPR XBP1 act: 1.2; VLA-4 inh: 17.3; VLA-4 mod pick: 4.7

How did O=C(Nc1ccc(Br)cc1)C1CCN(c2cnccn2)CC1 do in these assays?
UPR CHOP act: 4.0; B2AR ag: -1.6; UPR XBP1 act: -3.4; VLA-4 inh: 5.2

How did CC(C)(C)c1ccc(NS(=O)(=O)c2ccc(N)cc2)cc1 do in these assays?
UPR CHOP act: -0.1; B2AR ag: 22.8; CHOP inhibitor: 7.4; UPR XBP1 act: 0.2; VLA-4 inh: -0.3; VLA-4 mod pick: 4.4

What do the screens show for `CC(=O)N[C@H](Cc1c[nH]c2ccccc12)C(=O)O`?
UPR CHOP act: 2.0; B2AR ag: -6.5; UPR XBP1 act: -6.2; VLA-4 inh: 50.1*; VLA-4 mod pick: 1.6

How did COc1ccc(CNC(=O)C2CCN(S(C)(=O)=O)CC2)c(OC)c1 do in these assays?
UPR CHOP act: 1.8; B2AR ag: 0.2; CHOP inhibitor: -10.3; UPR XBP1 act: 0.5; VLA-4 inh: 52.9*; VLA-4 mod pick: 1.1

Compound activity: PubChem, several laboratories
